# Some of the results follow. The source made the active and inactive calls. Unless noted, the rule behind the calls is not given here.
# Test system: not listed separately
# Experiment: Brca1-Bard1 BiLC signal decrease – luminescence, single concentration, counter-screen for Mdm2/MdmX interaction inhibitor project, confirmation (AID 504668)
# Details: Brca1/Bard1 bimolecular luciferase complementation counterscreen, at 8 µM, stronger effect = higher value
row,Compound,inhibition
1,O=C1/C(=C\c2cccc(O)c2O)SC(=S)N1Cc1ccccc1,34.2% (active)
2,Cc1ccc2[nH]c(C(=O)N/N=C/c3ccccc3O)c(C)c2c1,25.3% (active)
3,Cc1cc(C)c2nc(NNC(=O)c3ccc(S(=O)(=O)N4CC(C)CC(C)C4)cc3)sc2c1 (centres undefined),23.2% (active)
4,Cc1ccc2oc(/N=C(\N)NC(=O)C(C)(C)C)nc2c1,31.8% (active)
5,COc1ccc(/C=C2/SC(=S)N(CCCC(=O)Nc3ccc(O)cc3)C2=O)cc1OC,29.9% (active)
6,Cc1cc(C=C2C(=O)c3ccccc3C2=O)c(C)n1-c1ccccc1,34.3% (active)
7,CC(C)(c1ccccc1)c1ccc(OCC(O)CNC2CCN(Cc3ccccc3)CC2)cc1 (centres undefined),35.2% (active)
8,CC(C)(C)c1ccc(Cn2c(=O)cnc3ccccc32)cc1,25.9% (active)
9,CC(C)c1ccc(-c2nc3ccccc3s2)cc1,35.8% (active)
10,O=C(/C=C/c1ccccc1)NC(NC(=S)Nc1cccc(Cl)c1)C(Cl)(Cl)Cl (centres undefined),25.6% (active)
11,COc1ccc(C(O)(CC(C)C)C(CN2CCOCC2)c2ccccc2)cc1 (centres undefined),30.5% (active)
12,COc1cccc2sc(N(CCCN(C)C)C(=O)C(c3ccccc3)c3ccccc3)nc12,24.8% (active)
13,O=C(CCSc1nc2ccccc2s1)N/N=C/c1c(O)ccc2ccccc12,31.6% (active)
14,O=C(NC1=NCCS1)C1COc2ccccc2O1 (centres undefined),34% (active)
15,COc1ccccc1C(=O)Nc1nc2ccccc2s1,31.7% (active)
16,COc1cc(/C=C/C(=O)N2CCC=CC2=O)cc(OC)c1OC,26.8% (active)
17,C=C(C)Cn1c(SCC(=O)N/N=C/c2c(O)ccc3ccccc23)nc2ccccc2c1=O,31.4% (active)
18,COC(=O)Cc1[nH]n(-c2nc3ccccc3s2)c(=O)c1C(C)=Nc1ccc(C)cc1,32.2% (active)
19,O=C(/C=C/Nc1ccccc1Br)c1ccccn1,24% (active)
20,C(=N\Nc1nc(-c2ccccn2)nc2ccccc12)/c1ccccc1,26.1% (active)

row,Compound,inhibition
1,Cc1ccc2occ(/C=N/NC(=O)c3ccccc3C)c(=O)c2c1,34.4% (active)
2,COc1cc2c(O)c3c(c(-c4ccc5c(c4)OCO5)c2cc1OC)C(=O)OC3,26.1% (active)
3,CCN1C(=O)C(=Cc2cccc(OC)c2Oc2ccc([N+](=O)[O-])cc2[N+](=O)[O-])SC1=S,27.9% (active)
4,O=C(O)c1cccc(COc2ccc3c(c2)CCC3)c1,24.1% (active)
5,C=CCc1cccc(/C=N/NC(=O)C(C)Nc2cccc(C)c2)c1O (centres undefined),34.9% (active)
6,O=C1c2ccccc2S(=O)(=O)N1Cc1nc2ccccc2s1,32.9% (active)
7,Cc1nnc(NC(=O)Nc2ccc(Cl)c(Cl)c2)s1,33.4% (active)
8,C=CCn1c(COc2ccccc2)nnc1SC(C)C(=O)N/N=C/c1cc(Cl)ccc1O (centres undefined),30.6% (active)
9,CCN1CCN(C(c2ccc(C(F)(F)F)cc2)c2ccc3cccnc3c2O)CC1 (centres undefined),31.2% (active)
10,COc1ccc(-c2cn[nH]c2-c2ccc(OC)cc2)cc1,35.1% (active)
11,Brc1ccc2ncnc(NCc3cccnc3)c2c1,26.8% (active)
12,O=C(N/N=C\c1c(O)ccc2ccccc12)c1ccc(Cn2cccn2)o1,24.8% (active)
13,Cc1cc(NC(c2ccc(Cl)cc2)c2ccc3cccnc3c2O)no1 (centres undefined),27.4% (active)
14,CCN(CC)c1ccc2nc3ccc(N)cc3[n+](-c3ccccc3)c2c1,23.6% (active)
15,CNC[C@H](CC1CCCCC1)NC[C@H](NCCC1CCCC1)[C@H](C)O,30.2% (active)
16,COc1cc(/C=C/c2ccc3cccc(O)c3n2)c(Br)cc1O,29.2% (active)
17,CCC(=O)NC(c1ccc(C)cc1)c1ccc2cccnc2c1O (centres undefined),23.7% (active)
18,O=C(N/N=C\c1c(O)ccc2ccccc12)c1cncc(Br)c1,26.8% (active)
19,Cc1cc(C(=O)COC(=O)C2=COCCO2)c(C)n1-c1ccccc1,31.6% (active)

# Test system: not listed separately
# Experiment: NF-kB reporter suppression in CF airway cells – cell-based, GFP fluorescence, single concentration, confirmation (AID 602472; in the data active = inhibition above about 40%;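 note: stimulus PAF is a Pseudomonas aeruginosa filtrate and not platelet activating factor; plate controls were DMSO wells with stimulus for no effect and unstimulated DMSO wells for full effect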)
# Details: KKLEB CF airway cells, PAF-induced NF-kB-GFP fluorescence, overnight; at 5 µM; stronger effect = higher value
# Procedure, shortened: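 Test system: KKLEB NFkB-GFP reporter cells | Buffer or medium: Medium with 2% FBS for cells, serum-free medium for stimulus | Probe or stimulus: Pseudomonas aeruginosa filtrate (PAF) as NFkB-activating stimulus | Doses: 5 µM single dose | Incubation: 2 h pretreatment, overnight stimulation | Measured by: GFP fluorescence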
row,Compound,inhibition
1,Cc1ccc2occ(/C=N/NC(=O)c3ccccc3C)c(=O)c2c1,94.8% (active)
2,Cc1nnc(NC(=O)Nc2ccc(Cl)c(Cl)c2)s1,68% (active)
3,COc1ccc(-c2cn[nH]c2-c2ccc(OC)cc2)cc1,69.3% (active)
4,Brc1ccc2ncnc(NCc3cccnc3)c2c1,69.2% (active)

# Molecular target: PEG-3 (UniProt Q6IN02)
# Experiment: inhibition of PEG-3 promoter-driven reporter – cell-based, HeLa, luciferase, CREF/GAPDH counter-screen panel, dose response (AID 624167)
# Details: CREF/GAPDH counter-screens; HeLa PEG-Prom luciferase reporter, overnight, run 1, dose range 1, at 100 µM (top of the series) unless noted
# Sequence of PEG-3 (Q6IN02 whole entry, looked up): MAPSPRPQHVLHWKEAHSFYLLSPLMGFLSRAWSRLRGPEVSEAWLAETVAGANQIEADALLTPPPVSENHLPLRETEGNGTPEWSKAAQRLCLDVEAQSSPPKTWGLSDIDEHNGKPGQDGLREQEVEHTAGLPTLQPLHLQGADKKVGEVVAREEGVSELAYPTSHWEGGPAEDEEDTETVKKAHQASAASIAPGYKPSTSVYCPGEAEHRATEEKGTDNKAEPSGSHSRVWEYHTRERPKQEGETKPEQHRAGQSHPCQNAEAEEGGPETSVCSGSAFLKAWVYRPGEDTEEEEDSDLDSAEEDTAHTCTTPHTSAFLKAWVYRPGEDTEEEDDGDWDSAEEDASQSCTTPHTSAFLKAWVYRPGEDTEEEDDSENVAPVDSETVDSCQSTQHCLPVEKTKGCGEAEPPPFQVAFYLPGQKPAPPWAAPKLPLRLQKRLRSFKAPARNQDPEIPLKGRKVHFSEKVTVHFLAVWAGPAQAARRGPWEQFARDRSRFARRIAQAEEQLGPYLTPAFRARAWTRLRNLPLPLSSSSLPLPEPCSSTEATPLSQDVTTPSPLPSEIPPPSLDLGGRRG
row,Compound,inhibition [%]
1,O=C1/C(=C\c2cccc(O)c2O)SC(=S)N1Cc1ccccc1,99.6
2,Cc1cc(C)c2nc(NNC(=O)c3ccc(S(=O)(=O)N4CC(C)CC(C)C4)cc3)sc2c1 (centres undefined),99.5
3,Cc1ccc2oc(/N=C(\N)NC(=O)C(C)(C)C)nc2c1,98
4,Cc1cc(C=C2C(=O)c3ccccc3C2=O)c(C)n1-c1ccccc1,62.9
5,CC(C)(c1ccccc1)c1ccc(OCC(O)CNC2CCN(Cc3ccccc3)CC2)cc1 (centres undefined),102
6,CC(C)(C)c1ccc(Cn2c(=O)cnc3ccccc32)cc1,100
7,CC(C)c1ccc(-c2nc3ccccc3s2)cc1,99.1
8,O=C(/C=C/c1ccccc1)NC(NC(=S)Nc1cccc(Cl)c1)C(Cl)(Cl)Cl (centres undefined),98.2
9,COc1ccc(C(O)(CC(C)C)C(CN2CCOCC2)c2ccccc2)cc1 (centres undefined),100
10,COc1cccc2sc(N(CCCN(C)C)C(=O)C(c3ccccc3)c3ccccc3)nc12,102
11,O=C(CCSc1nc2ccccc2s1)N/N=C/c1c(O)ccc2ccccc12,58.9
12,O=C(NC1=NCCS1)C1COc2ccccc2O1 (centres undefined),96.4
13,COc1ccccc1C(=O)Nc1nc2ccccc2s1,101
14,COc1cc(/C=C/C(=O)N2CCC=CC2=O)cc(OC)c1OC,99.1
15,C=C(C)Cn1c(SCC(=O)N/N=C/c2c(O)ccc3ccccc23)nc2ccccc2c1=O,54.6
16,COC(=O)Cc1[nH]n(-c2nc3ccccc3s2)c(=O)c1C(C)=Nc1ccc(C)cc1,80.3

row,Compound,inhibition [%]
1,O=C(/C=C/Nc1ccccc1Br)c1ccccn1,96.6
2,CCN1C(=O)C(=Cc2cccc(OC)c2Oc2ccc([N+](=O)[O-])cc2[N+](=O)[O-])SC1=S,21.1
3,O=C(O)c1cccc(COc2ccc3c(c2)CCC3)c1,98.5
4,C=CCc1cccc(/C=N/NC(=O)C(C)Nc2cccc(C)c2)c1O (centres undefined),60.8
5,O=C1c2ccccc2S(=O)(=O)N1Cc1nc2ccccc2s1,101
6,C=CCn1c(COc2ccccc2)nnc1SC(C)C(=O)N/N=C/c1cc(Cl)ccc1O (centres undefined),64
7,CCN1CCN(C(c2ccc(C(F)(F)F)cc2)c2ccc3cccnc3c2O)CC1 (centres undefined),101
8,O=C(N/N=C\c1c(O)ccc2ccccc12)c1ccc(Cn2cccn2)o1,84.9
9,Cc1cc(NC(c2ccc(Cl)cc2)c2ccc3cccnc3c2O)no1 (centres undefined),37.1
10,CCN(CC)c1ccc2nc3ccc(N)cc3[n+](-c3ccccc3)c2c1,101
11,CNC[C@H](CC1CCCCC1)NC[C@H](NCCC1CCCC1)[C@H](C)O,102
12,COc1cc(/C=C/c2ccc3cccc(O)c3n2)c(Br)cc1O,99.5
13,CCC(=O)NC(c1ccc(C)cc1)c1ccc2cccnc2c1O (centres undefined),-12.7
14,O=C(N/N=C\c1c(O)ccc2ccccc12)c1cncc(Br)c1,82.3
15,Cc1cc(C(=O)COC(=O)C2=COCCO2)c(C)n1-c1ccccc1,101
